From BindingDB's records for doi:10.1021/acs.jmedchem.5b01961 (Catabasis Pharmaceuticals, 2016)

Biological target: T1, Sterol regulatory element-binding protein 2 (Homo sapiens, UniProt Q12772)
T1 sequence (Q12772 whole entry): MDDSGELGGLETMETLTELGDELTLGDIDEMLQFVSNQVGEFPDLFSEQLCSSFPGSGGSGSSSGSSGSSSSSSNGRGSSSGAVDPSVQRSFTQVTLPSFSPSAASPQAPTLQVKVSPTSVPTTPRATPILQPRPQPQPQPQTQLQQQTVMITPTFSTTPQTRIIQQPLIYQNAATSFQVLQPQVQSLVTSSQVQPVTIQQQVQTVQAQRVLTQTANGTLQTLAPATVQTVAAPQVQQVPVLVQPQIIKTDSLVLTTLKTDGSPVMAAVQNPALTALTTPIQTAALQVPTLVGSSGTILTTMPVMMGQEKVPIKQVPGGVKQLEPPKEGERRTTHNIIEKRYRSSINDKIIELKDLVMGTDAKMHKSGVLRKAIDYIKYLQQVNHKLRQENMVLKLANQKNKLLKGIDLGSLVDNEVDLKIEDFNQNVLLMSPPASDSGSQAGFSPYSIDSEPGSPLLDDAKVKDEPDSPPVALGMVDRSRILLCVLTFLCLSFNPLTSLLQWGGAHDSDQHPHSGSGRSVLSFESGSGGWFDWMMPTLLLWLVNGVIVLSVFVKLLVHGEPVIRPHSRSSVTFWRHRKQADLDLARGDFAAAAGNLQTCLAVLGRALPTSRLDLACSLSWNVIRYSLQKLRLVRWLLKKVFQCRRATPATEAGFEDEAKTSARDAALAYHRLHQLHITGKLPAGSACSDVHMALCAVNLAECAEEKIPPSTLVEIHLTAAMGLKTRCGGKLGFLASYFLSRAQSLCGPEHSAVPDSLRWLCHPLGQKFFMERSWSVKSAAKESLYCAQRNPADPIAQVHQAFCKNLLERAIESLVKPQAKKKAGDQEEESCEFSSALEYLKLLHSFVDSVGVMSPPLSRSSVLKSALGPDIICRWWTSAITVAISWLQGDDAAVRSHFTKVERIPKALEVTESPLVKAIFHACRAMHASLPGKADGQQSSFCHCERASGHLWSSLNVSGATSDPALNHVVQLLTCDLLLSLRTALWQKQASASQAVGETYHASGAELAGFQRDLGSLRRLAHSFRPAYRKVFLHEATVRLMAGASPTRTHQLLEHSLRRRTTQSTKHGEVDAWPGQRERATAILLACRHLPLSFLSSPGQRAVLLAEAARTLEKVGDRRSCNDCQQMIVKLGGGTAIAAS
Experiment: Inhibition of SREBP2 in human HepG2 cells assessed as reduction of PCSK9 secretion after 16 hrs by ELISA
How it was run: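 HepG2 cells treated with compound; secreted PCSK9 in culture supernatants measured with a human-specific PCSK9 ELISA.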

CC/C=C\C/C=C\C/C=C\C/C=C\C/C=C\CCCC(=O)NCCNC(=O)c1cccnc1
IC50: 17 µM
